Source: PubChem BioAssay (several laboratories)
TCR CD3 inh: human TCR-CD3 binding inhibition. TAMRA-labeled TCR probe fluorescence, biochemical. inhibition, % at 9.4 µM. hit rate 0.37% among 360,000;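 note: recombinant mutant TCR 2C K166C tagged with TAMRA read by polarization; 0% = receptor in buffer alone and 100% = receptor with positive control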
PRMT1 inh: inhibitors of human PRMT1; hit rate 1.3% among 370,000; recombinant PRMT1, activity-based probe fluorescence polarization; inhibition, % at 2.79 µM; Q99873;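 active = inhibition above about 21% made by adding two undisclosed values, limit read from the data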
Target sequence (Q99873 whole entry, looked up): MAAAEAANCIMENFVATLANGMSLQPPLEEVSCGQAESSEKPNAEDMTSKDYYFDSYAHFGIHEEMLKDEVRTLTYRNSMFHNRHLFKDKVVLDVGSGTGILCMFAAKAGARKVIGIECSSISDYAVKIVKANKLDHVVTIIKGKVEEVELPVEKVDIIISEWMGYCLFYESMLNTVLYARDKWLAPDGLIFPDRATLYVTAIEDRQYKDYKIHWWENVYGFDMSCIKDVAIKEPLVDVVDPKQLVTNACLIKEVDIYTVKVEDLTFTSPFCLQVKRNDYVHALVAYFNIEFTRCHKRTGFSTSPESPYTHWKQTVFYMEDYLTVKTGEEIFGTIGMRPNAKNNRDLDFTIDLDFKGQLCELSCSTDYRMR
mABHD4 FP: inhibits mouse alpha/beta hydrolase domain 4; purified mABHD4, FP-Rh probe fluorescence polarization; inhibition, % at 8.92 µM; hit rate 0.54% among 370,000; AID 720543;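 active = inhibition exceeding the mean over every tested compound plus 3 SD, cut at about 30% in these data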;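 note: 0% = plate median of compound wells and 100% = S159A mutant with DMSO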
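Assay system: Wild-type mouse ABHD4 protein | Medium: HEPES pH 7.0 buffer, 150 mM NaCl, 0.01% Pluronic F-127 | Incubation: Enzyme–compound pre-incubation 45 min, then probe 60 min, both 25 °C | Technique: Fluorescence polarization with parallel and perpendicular emission, 525/598 nm | Evaluation: % inhibition of FP-Rh probe binding versus controls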
HTRA1 inh: blocks human HTRA1 serine peptidase; Q92743; recombinant HTRA1, FP-rhodamine activity-based probe, fluorescence polarization; inhibition, % at 5.96 µM; hit rate 0.5% among 340,000; in the data active = inhibition above about 36%;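 note: 0% = enzyme with DMSO and 100% = wells lacking enzyme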
ATG4B inh: ATG4B (human) cysteine protease inhibition | inhibition, % at 8.33 µM | ATG4B cleavage of LC3-PLA2, NBD-HPC fluorescence, 1 h | hit rate 0.51% among 340,000 | Q9Y4P1; in the data active = inhibition above about 40%
SIAE inh: inhibitors of human sialic acid acetylesterase SIAE; Q9HAT2; SIAE FP-Rh probe binding, fluorescence polarization; inhibition, % at 9.66 µM; hit rate 0.69% among 370,000; AID 1053197;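 active = inhibition above a cutoff: mean of compounds within the control limits plus 3 SD of those, cut at about 17% in these data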;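 note: 0% = plate median of compound wells and 100% = probe without SIAE protein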
BSA TAMRA ctr: interferes with TAMRA-BSA probe, flagging TCR-CD3 hits; inhibition, % at 9.4 µM; shares compounds with TCR CD3 inh; TAMRA-labeled BSA probe fluorescence counterscreen; AID 652035; hit rate 10% among 1,200; in the data active = inhibition above about 23%;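 note: 0% = buffer low control and 100% = reference high control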
TCR-CD3 conf: TCR-CD3 interaction inhibition, confirmation; TAMRA-labeled TCR probe fluorescence binding assay; inhibition, % at 9.4 µM; AID 652036; hit rate 48% among 1,200; shares compounds with TCR CD3 inh
An asterisk follows results filed as active; / = not tested or not shown. Most compounds without a hit are left out; they make up all but 2.9% or so of the library. Cut-off read from the data, not from the text of the source, unless noted: active = inhibition above about 19%; inactive = the rest.

SMILES	TCR CD3 inh	PRMT1 inh	mABHD4 FP	HTRA1 inh	ATG4B inh	SIAE inh	BSA TAMRA ctr	TCR-CD3 conf
Cc1cc(NS(=O)(=O)c2ccc(NC(=S)NC(=O)c3cccnc3)cc2)no1	46*	4	-7	8	5	-2	2	2
Nc1ccc2c(c1)C(=O)c1cc(Cl)c(Cl)cc1-2	4	3	16	31	-1	7	/	/
CCOC(=O)Cn1c(=NC(=O)c2cc(-c3cccs3)nc3ccccc23)sc2cc(S(N)(=O)=O)ccc21	38*	-2	-27	-53	-5	-18	4	21*
Cc1ccc(C(C)C)c(OCc2ccc(C(=O)N/N=C/c3ccc(O)cc3O)cc2)c1	26*	4	-29	26	-16	-14	-18	22*
O=C(NNC(=O)C1CCN(S(=O)(=O)c2ccccc2C(F)(F)F)CC1)c1ccccc1O	31*	-2	6	11	-10	9	-7	23*
CCOc1ccc(N=Nc2ccc(O)c3ncccc23)cc1	-1	-1	14	36	6	10	/	/
Cc1ccc(C(=O)N2CCN(c3cccc(C)c3C)CC2)o1	33*	-4	2	-7	1	2	3	-1
C=CCN(c1ccccc1)S(=O)(=O)c1ccc2c(c1)oc(=O)n2C	64*	-1	4	-7	-6	-4	3	6
COc1ccc(C(=O)NNC(=S)NC(=O)c2ccc(OC)cc2)cc1	11	-4	3	4	2	5	/	/
O=C(CC1C(=O)NCCN1Cc1cccc(F)c1)NCCCCCN1CCOCC1 (centres undefined)	20*	4	7	6	-7	10	1	-1
COc1ccc(C(=O)NNC(=S)NC(=O)c2cccs2)cc1	23*	-6	-5	2	-3	4	3	30*
COC(=O)[C@]12C[C@H](CC(=O)NCc3ccc(C)o3)C(=O)N(Cc3cccc4ccccc34)C1=C[C@H](C(C)C)O[C@@H]2C1CC1	/	1	-14	/	/	3	/	/
S=c1[nH]nc(-c2n[nH]c3c2CCC3)n1/N=C/C=C/c1ccco1	27*	5	14	/	1	1	9	11
COC(=O)c1cc(C(C)c2ccccc2O)n2ccccc12 (centres undefined)	/	-5	-21	/	/	-6	/	/
c1nc(NCC2CCCC2)c2cc(-c3ccc4c(c3)OCO4)ccc2n1	/	-5	-6	/	/	-8	/	/
Cc1cc2cc(CNC(=O)c3ccc(S(=O)(=O)N(C)C)cc3)ccc2n1C	25*	-1	14	11	2	15	3	2
O=C1CC(=O)NC(SCC(=O)Nc2ccccc2[N+](=O)[O-])=N1	26*	28*	20	5	11	16	-12	15
C[C@@H]1[C@@H](O)C[C@@]2(C[C@H](O)c3cc(Cl)ccc3O2)O[C@H]1c1ccccc1Cl	/	1	-20	/	/	5	/	/
C=CCN1C(=O)[C@@H](CC(=O)N2CCOCC2)[C@]2(C(=O)OCC)CCCCC/C=C/12	/	1	1	/	/	-1	/	/
Cc1ccccc1NC(=O)OCCCN1C(=O)CCC12CCC(C)CC2 (centres undefined)	/	2	6	/	/	1	/	/
COC(=O)Cn1c(=NC(=O)c2cc(-c3cccs3)nc3ccccc23)sc2cc(S(N)(=O)=O)ccc21	57*	1	-105	-124	-4	-64	10	31*
COc1ccc([C@H]2CC(=O)C[C@@H](CCn3cc(Cc4ccccc4)nn3)O2)cc1	24*	-6	-3	/	/	-2	8	6
Cc1ccc(C(=O)Nc2cnc3ccccn3c2=O)cc1	25*	-2	-8	5	2	-6	-2	-3
CC(=O)c1ccc(-c2cc(C(C)=O)c3n(c2=O)CCC3)cc1	/	-8	4	/	/	-2	/	/
Cc1ccc(NCc2ccccc2O)cc1	5	0	-10	4	5	1	/	/
SMILES	TCR CD3 inh	PRMT1 inh	mABHD4 FP	HTRA1 inh	ATG4B inh	SIAE inh	BSA TAMRA ctr	TCR-CD3 conf
COc1ccc([N+](=O)[O-])cc1NC(=O)CSc1ccc2ccccc2c1	5	2	-28	-37	-19	-3	/	/
NNC(=O)c1nc[nH]c1C(=O)Nc1ccccc1[N+](=O)[O-]	30*	1	-1	-1	1	2	-7	10
O=C1c2ccccc2C(c2nnnn2-c2ccc3c(c2)OCCO3)N1Cc1ccco1 (centres undefined)	25*	3	2	/	/	16	4	0
COC(=O)Cc1c(O)ccn(CCc2c[nH]c3ccccc23)c1=O	6	-6	2	5	-6	0	/	/
CCOC(=O)C1CCCN(C(=O)c2cc(-c3ccco3)nc3ccccc23)C1 (centres undefined)	21*	20	11	26	10	9	-12	15
CC1CCC2(CCC(=O)N2CCCOC(=O)c2ccccc2)CC1 (centres undefined)	/	-3	-3	/	/	-2	/	/
CCN1Cc2nnn(Cc3ccc(C)cc3)c2-c2ccccc2S1(=O)=O	/	2	1	/	/	-2	/	/
CCOC(=O)[C@]12CCCCC/C=C\1N(CCc1ccc(Cl)cc1)C(=O)[C@H]2CC(=O)NCCCCc1ccccc1	/	4	-8	/	/	-8	/	/
Cc1cc2cc(CNC(=O)c3ccc(S(=O)(=O)N4CCOCC4)cc3)ccc2n1C	48*	4	23	15	-12	9	2	5
Cc1cc2cc(CNC(=O)c3cccc([N+](=O)[O-])c3)ccc2n1C	26*	7	27	0	-2	5	3	4
CC(C)(C)C(=O)c1c(N)[nH]c(C(=O)c2ccccc2)c1-c1ccccc1	0	-3	-8	/	/	6	/	/
CC1(C)c2ccccc2N2CCC(=O)NC21/C=C/c1ccco1 (centres undefined)	19*	20	-9	9	33	-5	3	8
CC(=O)Nc1ccc(C23CC4CC(CC(C4)C2)C3)cc1	-5	-1	-14	-25	-1	-2	/	/
COc1ccccc1N(C)S(=O)(=O)c1ccc(Cl)c(C(=O)NNC(=O)c2ccccc2O)c1	32*	-1	2	34	-4	-4	-10	25*
